According to ChEMBL document CHEMBL3822375, “Preclinical Characterization of 3β-(N-Acetyl l-cysteine methyl ester)-2aβ,3-dihydrogaliellalactone (GPA512), a Prodrug of a Direct STAT3 Inhibitor for the Treatment of Prostate Cancer” (J Med Chem, 2016):
≈ marks a conversion by molar mass, not a printed value. Calls of active or inactive are those of the source. No cut-off for these calls is given here.

Legend:
[1] = Half life in mouse plasma by LC-MS/MS analysis; format: ADME, cell-free
[2] = Apparent half life in mouse plasma at 10 mg/kg, po by LC-MS/MS analysis; format: ADME, organism-based; details: read-out: t1/2(app)
In short: (§1)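 Single dose to mice; oral, iv or ip as listed, in 5% DMSO/50 mM citrate buffer pH 4.0 (dosing solutions 0.5, 2 or 5 mg/mL). Oral dosing at 20 mL/kg. Terminal blood under barbiturate anaesthesia at eight time-points to 8 h, n=3 mice per time-point, EDTA plasma. Acetonitrile precipitation with internal standard, LC-MS/MS against plasma calibration lines. Non-compartmental analysis on mean data, trapezoidal AUC.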

[3] = tested on: PC-3; experiment: Cytotoxicity against human PC3 cells assessed as inhibition of cell viability at 3 uM after 72 hrs by WST-1 proliferation assay; format: functional, cell-based
In short: (§2)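 Cells in RPMI-1640 (DU145, LNCaP, LNCaP-IL6+) or HAM's F-12 (PC3) with 10% FBS. DU145 and LNCaP-IL6+ seeded at 2 000 cells/well, LNCaP and PC3 at 5 000 cells/well, adhered 24 h, then exposed to compound for 72 h. WST-1 absorbance read at 450 nm with 630 nm reference. Background subtracted; expressed as percent of untreated cells.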

[4] = tested on: Hepatocyte; experiment: Drug level in mouse hepatocytes treated with 3-beta-(N-Acetyl-L-cysteine methyl ester)-2a-beta,3-dihydrogaliellalactone measured after 2 hrs by UPLC-MS analysis; format: ADME, cell-based
In short: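 Cryopreserved mouse hepatocytes in Celsis InVitro HI medium, pH 7.4, 37 °C, with 10 µM initial compound from DMSO stock. Sampled at 0 and 120 min, quenched with an equal volume of acetonitrile, analysed by UPLC/Q-TOF-MS. Viability checked by Trypan blue.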

[5] = tested on: PC-3; experiment: Antiproliferative activity against human PC3 cells at 3 uM after 72 hrs by WST-1 proliferation assay; format: functional, cell-based; in short: as §2
[6] = Drug metabolism in S9 intestinal fraction (unknown origin) assessed as glutathione conjugate formation; format: ADME
[7] = Tmax in mouse plasma at 5 mg/kg, ip by LC-MS/MS analysis; format: ADME, organism-based
[8] = Apparent half life in mouse plasma at 5 mg/kg, ip; format: ADME, organism-based
[9] = tested on: Mus musculus; experiment: AUC (0 to infinity) in mouse plasma at 1.25 mg/kg, iv by LC-MS/MS analysis; format: ADME, organism-based; parameters: dose 1.25 mg/kg, time infinity, route intravenous; details: in vivo; in short: as §1
[10] = tested on: Mus musculus; experiment: AUC (0 to t) in mouse plasma at 1.25 mg/kg, iv by LC-MS/MS analysis; format: ADME, organism-based; details: in vivo; in short: as §1
[11] = Cmax in mouse plasma at 1.25 mg/kg, iv by LC-MS/MS analysis; format: ADME, organism-based; parameters: dose 1.25 mg/kg, route intravenous; in short: as §1
[12] = Solubility of the compound in phosphate buffer saline at pH 7.4 by LC-MS analysis; format: physicochemical; details: phosphate buffered saline
[13] = Apparent permeability from apical to basolateral side in human Caco2 cells at 20 uM measured after 120 mins by UPLC-MS/MS analysis; format: ADME, cell-based; details: Caco-2
In short: (§3)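 Caco-2 monolayers in Hanks' balanced salt solution with 10 mM Hepes, pH 7.4. Apical and basolateral transport measured at 20 µM test item. Both compartments sampled at 0, 60 and 120 min and analysed by UPLC-MS/MS.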

[14] = tested on: DU-145; experiment: Cytotoxicity against human DU145 cells expressing pSTAT3 assessed as inhibition of cell viability at 3 uM after 72 hrs by WST-1 proliferation assay; format: functional, cell-based; in short: as §2
[15] = tested on: Mus musculus; experiment: AUC (0 to t) in mouse plasma at 5 mg/kg, ip by LC-MS/MS analysis; format: ADME, organism-based; details: in vivo; in short: as §1
[16] = tested on: LNCaP; experiment: Antiproliferative activity against human LNCAP cells expressing IL6 and pSTAT3 at 3 uM after 72 hrs by WST-1 proliferation assay; format: functional, cell-based; in short: as §2
[17] = Volume of distribution in mouse plasma at 1.25 mg/kg, iv by LC-MS/MS analysis; format: ADME, organism-based
[18] = Stability of compound assessed as compound disappearance measured after 2 hrs by LC-MS/MS analysis; format: physicochemical
[19] = tested on: LNCaP; experiment: Cytotoxicity against human LNCAP cells expressing IL6 and pSTAT3 assessed as inhibition of cell viability at 3 uM after 72 hrs by WST-1 proliferation assay; format: functional, cell-based; in short: as §2
[20] = Cmax in mouse plasma at 5 mg/kg, ip by LC-MS/MS analysis; format: ADME, organism-based; parameters: dose 5 mg/kg, route intraperitoneal; in short: as §1
[21] = tested on: Mus musculus; experiment: AUC (0 to t) in mouse plasma at 10 mg/kg, po by LC-MS/MS analysis; format: ADME, organism-based; details: in vivo; in short: as §1
[22] = Half life in mouse plasma at 5 uM by LC-MS/MS analysis; format: ADME, cell-free
In short: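 Plasma of each species incubated at 37 °C with compound at 5 µM initial, 1% DMSO, n=2. Simvastatin and eucatropine run as controls. Aliquots taken at 0, 5, 15, 30 and 60 min and quenched with acetonitrile containing internal standard, then analysed by LC-MS/MS.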

[23] = Metabolic stability in mouse hepatocytes assessed as compound disappearance measured after 2 hrs by LC-MS/MS analysis; format: ADME, cell-based, Hepatocyte; details: read-out: Drug degradation
In short: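 Cryopreserved mouse hepatocytes incubated with an initial 10 µM test item (DMSO stock) in Celsis InVitro HI medium, pH 7.4, 37 °C. Cell viability checked by Trypan blue. Sampled at 0 and 120 min and stopped with an equal volume of acetonitrile. Analysed by UPLC/Q-TOF-MS.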

[24] = tested on: Mus musculus; experiment: AUC (0 to infinity) in mouse plasma at 10 mg/kg, po by LC-MS/MS analysis; format: ADME, organism-based; parameters: dose 10 mg/kg, route oral, time infinity; details: in vivo; in short: as §1
[25] = Antiproliferative activity against human DU145 cells after 72 hrs by WST-1 proliferation assay; format: functional, cell-based; details: DU-145, 72 h; in short: as §2
[26] = tested on: LNCaP; experiment: Antiproliferative activity against human LNCAP cells at 3 uM after 72 hrs by WST-1 proliferation assay; format: functional, cell-based; in short: as §2
[27] = Efflux ratio of apparent permeability across apical to basolateral side over basolateral to apical side in human Caco2 cells at 20 uM measured after 120 mins by UPLC-MS/MS analysis; format: ADME, cell-based; details: caco-2, 2 h; in short: as §3
[28] = Chemical stability of the compound in phosphate buffer saline assessed as half life at 10 uM at pH 7.4 by LC-MS/MS analysis; format: physicochemical; details: phosphate buffered saline
In short: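 Compound diluted from DMSO (or methanol) stock to 10 µM, 2% solvent final, n=2. Matrix was 0.1 M PBS pH 7.4, or […] HCl with 2 mg/mL NaCl adjusted to pH 1.2. Mixed on a shaker; sampled at nominal 5, 15, 30 and 60 min plus T=0. LC-MS/MS with internal standard; % remaining relative to T=0. Formation of parent also monitored.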

[29] = Tmax in mouse plasma at 1.25 mg/kg, iv by LC-MS/MS analysis; format: ADME, organism-based
[30] = tested on: Mus musculus; experiment: AUC (0 to infinity) in mouse plasma at 5 mg/kg, ip by LC-MS/MS analysis; format: ADME, organism-based; parameters: dose 5 mg/kg, route intraperitoneal, time infinity; details: in vivo; in short: as §1
[31] = Clearance in mouse plasma at 1.25 mg/kg, iv by LC-MS/MS analysis; format: ADME, organism-based; in short: as §1
[32] = tested on: LNCaP; experiment: Cytotoxicity against human LNCAP cells assessed as inhibition of cell viability at 3 uM after 72 hrs by WST-1 proliferation assay; format: functional, cell-based; in short: as §2
[33] = Apparent half life in mouse plasma at 1.25 mg/kg, iv by LC-MS/MS analysis; format: ADME, organism-based; details: read-out: t1/2(app); in short: as §1
[34] = tested on: DU-145; experiment: Antiproliferative activity against human DU145 cells expressing pSTAT3 at 3 uM after 72 hrs by WST-1 proliferation assay; format: functional, cell-based; in short: as §2

In the case of C[C@@H]1C=C2C(=O)O[C@@H]3CC[C@H](C1)[C@]23O, the half-life [1] is reported as 74 min, the half-life [2] is reported as 89 min and the inhibition [3] is reported as “inactive”. For the same compound, the Drug metabolism [4] was “metabolite_detected”, the Activity [5] was “inactive” and the Drug metabolism [6] was “metabolite_detected”. It also gave a Tmax [7] of 5 min, a half-life [8] of 144 min and an AUC [9] of 171 µg/mL/min. It also gave an AUCt [10] of 159 µg/mL/min, a Cmax [11] of 2960 ng/mL and a solubility [12] of 143 µM (≈ 27.8 µg/mL). For the same compound, the Papp A→B at 2 h, 20 µM [13] was 65.9 ×10⁻⁶ cm/s, the inhibition [14] was “Active” and the AUCt [15] was 351 µg/mL/min. For the same compound, the Activity [16] was “Active”, the Vd [17] was 1.4 L/kg and the Stability [18] was “Stable”. The inhibition [19] was “Active”, the Cmax [20] was 5520 ng/mL and the AUCt [21] was 5 µg/mL/min. The half-life at 5 µM [22] was 74 min, the metabolised at 2 h [23] was 45% and the AUC [24] was 6 µg/mL/min. For the same compound, the IC50 [25] was 3.02 µM, the Activity [26] was “inactive” and the Ratio [27] was 2. The half-life at 10 µM [28] was over 588 min, the Tmax [29] was 5 min and the AUC [30] was 372 µg/mL/min. The clearance [31] was 7.3 mL/min/kg, the inhibition [32] was “inactive” and the half-life [33] was 130 min. The Activity [34] was “Active”.
